Bioassay records as filed in PubChem.
CHRM1 agonist: agonists of human M1 muscarinic receptor; P11229; CHO-K1 hM1, Fluo-8 calcium fluorescence, agonist mode; 0% DMSO, 100% acetylcholine EC100; activation, % at 3 µM; actives 0.33% (n = 360,000);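 active = activation above the run's mean compound activation plus 3 SD, cut at about 16% in these data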;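 also: peak over basal fluorescence ratio within a 140 s kinetic read after compound addition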
M1 PAM: potentiates human M1 receptor response to acetylcholine; P11229; CHO-K1 hM1, Fluo-8 calcium fluorescence, ACh EC20; 0% = ACh EC20, 100% = maximal ACh; activation, % at 3 µM; actives 0.088% (n = 360,000); AID 588819; in the data active = activation above about 19%, passing the limit was not always enough
TAAR1 ag: agonists of human TAAR1; Q96RJ0; CHO RD-HGA16 TAAR1, Fluo-8 calcium fluorescence; vehicle wells 0%, saturating PEA agonist 100%; activation, % at 3 µM; actives 0.99% (n = 360,000);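 active = activation above the mean activation of all test compounds in the run plus 3 SD, cut at about 38% in these data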
Target sequence (Q96RJ0 whole entry, looked up): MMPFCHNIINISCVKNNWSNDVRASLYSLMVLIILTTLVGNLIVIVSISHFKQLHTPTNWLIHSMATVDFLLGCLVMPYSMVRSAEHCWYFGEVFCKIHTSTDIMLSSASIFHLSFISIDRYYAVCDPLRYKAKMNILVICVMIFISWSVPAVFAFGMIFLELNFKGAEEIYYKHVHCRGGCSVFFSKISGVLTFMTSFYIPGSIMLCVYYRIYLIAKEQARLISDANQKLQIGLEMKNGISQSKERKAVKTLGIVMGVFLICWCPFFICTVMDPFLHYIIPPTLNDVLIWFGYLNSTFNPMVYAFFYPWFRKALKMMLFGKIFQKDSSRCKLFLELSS
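System: CHO-derived RD-HGA16 cells with stable Gα16 and human TAAR1. Times: 17-24 h plating, Fluo-8 75 min 37 °C, 30 min RT. Measured by: calcium-sensitive Fluo-8 signal, excitation 470-495, emission 515-575 nm. Read-out basis: % activation relative to PEA EC100 response. Control set: DMSO and PEA EC100. Repeats: no replicates (n 1).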
HTR2A ag: mouse HTR2A agonism via beta-arrestin recruitment | actives 0.66% (n = 360,000) | CHO-K1 mHTR2A beta-arrestin complementation, luminescence; percent of 30 µM serotonin response | activation, % at 7.6 µM;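 active = activation above a run cutoff, the mean activation of all tested compounds plus 3 SD, cut at about 14% in these data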
TAAR1 antagonist: antagonists of human TAAR1 | Q96RJ0 | CHO RD-HGA16 TAAR1, Fluo-8 calcium fluorescence, antagonist | inhibition, % at 3 µM | actives 1.5% (n = 360,000) | AID 624466;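 active = inhibition above a per-plate cutoff, the mean inhibition of test compounds on that plate plus 3 SD, cut at about 49% in these data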
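Test system: RD-HGA16 CHO cells with stable hTAAR1 and Gα16 / Probe or stimulus: EC80 β-phenethylamine stimulus / Times: seeding 17-24 h prior, 75-min 37 °C, 30-min RT dye loading / Detection: Fluo-8 calcium-sensitive fluorescence / Read-out basis: % inhibition scaled between DMSO and EC80 PEA controls / Repeats: singlicate, one well per test compound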
M1 antag: human CHRM1 antagonism; P11229; CHO-K1 hM1, Fluo-8 calcium fluorescence, ACh EC80 antagonist; inhibition, % at 3 µM; actives 1.3% (n = 360,000); AID 588852;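 active = percent inhibition above its own plate's cutoff, namely the mean of that plate's compound wells plus 3 SD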;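 also: peak over basal fluorescence ratio during 140 s after agonist addition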
MOR ag counter: OPRM1 agonism in mouse HTR2A counterscreen | AID 624380 | activation, % at 9.3 µM | U2OS OPRM1 beta-arrestin PathHunter, luminescence; DMSO 0%, DAMGO 9.3 µM 100% | shares compounds with HTR2A ag | actives 5.3% (n = 2,300);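 active = mean activation above the mean of DMSO-only wells plus 3 SD, cut at about 0.5% in these data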
m5-HT2A ag conf: mouse HTR2A agonism confirmed | shares compounds with HTR2A ag | CHO-K1 PathHunter beta-arrestin recruitment, luminescence; DMSO 0%, 30 µM serotonin 100% | activation, % at 7.6 µM | actives 19% (n = 2,300);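 active = mean activation across triplicates above the hit threshold derived in the original primary screen, cut at about 15% in these data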
A number is an active result. This is a sample that favours compounds with a hit; in the whole collection about 3.9% have one here.

What do the screens show for `COc1ccccc1N1CCN(C(=O)CCn2c(=O)[nH]c3ccccc3c2=O)CC1`?
CHRM1 agonist: inactive; M1 PAM: inactive; TAAR1 ag: inactive; HTR2A ag: inactive; TAAR1 antagonist: inactive; M1 antag: inactive

Results for C[C@H](NC(=O)[C@@H]1CSC2c3ccccc3C(=O)N21)C(=O)NCc1c(F)cccc1Cl (stereo partly specified) ?
CHRM1 agonist: inactive; M1 PAM: inactive; TAAR1 ag: inactive; HTR2A ag: 16.6; TAAR1 antagonist: inactive; M1 antag: inactive; MOR ag counter: inactive; m5-HT2A ag conf: inactive

What do the screens show for `Cc1ccc(S(=O)(=O)N(CC(=O)N2CCc3ccccc3C2)c2ccc(Cl)c(Cl)c2)cc1`?
CHRM1 agonist: inactive; M1 PAM: inactive; TAAR1 ag: inactive; HTR2A ag: inactive; TAAR1 antagonist: inactive; M1 antag: inactive

What do the screens show for `CC(=O)Nc1ccc(S(=O)(=O)NCCC(=O)N2CCN(C(c3ccccc3)c3ccccc3)CC2)cc1`?
CHRM1 agonist: inactive; M1 PAM: inactive; TAAR1 ag: inactive; HTR2A ag: 16; TAAR1 antagonist: inactive; M1 antag: inactive; MOR ag counter: inactive; m5-HT2A ag conf: inactive

Results for O=C1c2cccc(OCC(=O)N3CCCc4ccccc43)c2CCN1Cc1cccnc1 ?
CHRM1 agonist: inactive; M1 PAM: inactive; TAAR1 ag: inactive; HTR2A ag: inactive; TAAR1 antagonist: inactive; M1 antag: inactive

What do the screens show for `COc1ccc(C(=O)C2CCCN(C(=O)c3cccc(N(C)C)c3)C2)cc1OC` (stereo unspecified)?
CHRM1 agonist: inactive; M1 PAM: inactive; TAAR1 ag: inactive; HTR2A ag: inactive; TAAR1 antagonist: inactive; M1 antag: inactive

What do the screens show for `CCN(CC(=O)Nc1ccccc1C(F)(F)F)C(=O)CN1C(=O)NC2(CCCCC2)C1=O`?
CHRM1 agonist: inactive; M1 PAM: inactive; TAAR1 ag: inactive; HTR2A ag: 17; TAAR1 antagonist: inactive; M1 antag: inactive; MOR ag counter: inactive; m5-HT2A ag conf: inactive

Results for O=[N+]([O-])c1ccc(O)c(/C=N/Nc2nc3ccccc3[nH]2)c1 ?
CHRM1 agonist: inactive; M1 PAM: inactive; TAAR1 ag: inactive; HTR2A ag: inactive; TAAR1 antagonist: inactive; M1 antag: inactive

How did O=C(COC(=O)/C=C/c1cccc(C(F)(F)F)c1)NC(=O)NC1CCCC1 do in these assays?
CHRM1 agonist: inactive; M1 PAM: inactive; TAAR1 ag: inactive; HTR2A ag: 16; TAAR1 antagonist: inactive; M1 antag: inactive; MOR ag counter: inactive; m5-HT2A ag conf: inactive

Results for CN(C(=O)c1cn(C)c2ccccc12)c1ccc(Oc2cccnc2)cc1 ?
TAAR1 ag: inactive; TAAR1 antagonist: inactive

Results for COc1cc(CN2CCCCCC2)cc(OC)c1 ?
CHRM1 agonist: inactive; M1 PAM: inactive; TAAR1 ag: inactive; HTR2A ag: inactive; TAAR1 antagonist: inactive; M1 antag: inactive

Results for Cc1cc(C(=O)NNC(=O)/C=C/c2ccc(F)cc2)c(C)o1 ?
CHRM1 agonist: inactive; M1 PAM: inactive; TAAR1 ag: inactive; HTR2A ag: inactive; TAAR1 antagonist: inactive; M1 antag: inactive

Results for COC(=O)c1ccc(NC(=S)NC(=O)c2cc(-c3ccccc3)nc3ccccc23)cc1 ?
CHRM1 agonist: inactive; M1 PAM: inactive; TAAR1 ag: inactive; HTR2A ag: inactive; TAAR1 antagonist: inactive; M1 antag: inactive

How did CCCCC(=O)Nc1cc2nn(-c3ccc(OC)cc3)nc2cc1C do in these assays?
CHRM1 agonist: inactive; M1 PAM: inactive; TAAR1 ag: inactive; HTR2A ag: 15; TAAR1 antagonist: inactive; M1 antag: inactive; MOR ag counter: inactive; m5-HT2A ag conf: inactive

Results for O=C(NC(=S)Nc1ccccn1)c1cccc([N+](=O)[O-])c1 ?
CHRM1 agonist: inactive; M1 PAM: inactive; TAAR1 ag: inactive; HTR2A ag: 27; TAAR1 antagonist: inactive; M1 antag: inactive; MOR ag counter: inactive; m5-HT2A ag conf: inactive

Results for O=C(NCCc1ccc(O)c(O)c1)C1COc2ccccc2O1 (stereo unspecified) ?
CHRM1 agonist: inactive; M1 PAM: inactive; TAAR1 ag: inactive; HTR2A ag: 14; TAAR1 antagonist: inactive; M1 antag: inactive; MOR ag counter: inactive; m5-HT2A ag conf: 23

Results for CC(C)C[C@H](NC(=O)N1CCn2c1nc1ccccc12)C(=O)NCc1ccccc1 ?
CHRM1 agonist: inactive; M1 PAM: inactive; TAAR1 ag: inactive; HTR2A ag: 15; TAAR1 antagonist: inactive; M1 antag: inactive; m5-HT2A ag conf: inactive

Results for CC(NC(=S)NCCCN1CCOCC1)C12CC3CC(CC(C3)C1)C2 (stereo unspecified) ?
CHRM1 agonist: inactive; M1 PAM: inactive; TAAR1 ag: inactive; HTR2A ag: inactive; TAAR1 antagonist: inactive; M1 antag: inactive

What do the screens show for `CC(/C=C/C1(O)C(C)CC(O)CC1(C)C)OC1OC(CO)C(O)C(O)C1O` (stereo unspecified)?
CHRM1 agonist: inactive; M1 PAM: inactive; TAAR1 ag: inactive; HTR2A ag: 39; TAAR1 antagonist: inactive; M1 antag: inactive; MOR ag counter: inactive; m5-HT2A ag conf: inactive

What do the screens show for `Cc1cc(NC(=O)c2cccc(S(=O)(=O)N3CCCCC3)c2)no1`?
CHRM1 agonist: inactive; M1 PAM: inactive; TAAR1 ag: inactive; HTR2A ag: 17.7; TAAR1 antagonist: inactive; M1 antag: inactive; MOR ag counter: inactive; m5-HT2A ag conf: inactive

How did Cc1ccccc1CN1CCN(S(C)(=O)=O)CC1 do in these assays?
CHRM1 agonist: inactive; M1 PAM: inactive; TAAR1 ag: inactive; HTR2A ag: inactive; TAAR1 antagonist: inactive; M1 antag: inactive

Results for COC(=O)[C@@H]1C[C@@]2(O)[C@H](O)[C@H](O)[C@H](O)C[C@H]2N1CC(c1ccccc1)c1ccccc1 ?
CHRM1 agonist: inactive; M1 PAM: inactive; TAAR1 ag: inactive; HTR2A ag: 20.1; TAAR1 antagonist: inactive; M1 antag: inactive; MOR ag counter: inactive; m5-HT2A ag conf: inactive

Results for CCc1ccc(NC(=O)CSc2nc3nc(C)cc(C)n3n2)cc1 ?
CHRM1 agonist: inactive; M1 PAM: inactive; TAAR1 ag: inactive; HTR2A ag: 18; TAAR1 antagonist: inactive; M1 antag: inactive; MOR ag counter: inactive; m5-HT2A ag conf: inactive
